Published values gathered from unrelated publications.
EGFR L858R/T790M: Epidermal growth factor receptor (EGFR, Homo sapiens, UniProt P00533, L858R/T790M)
EGFR G719C: Epidermal growth factor receptor (EGFR, Homo sapiens, UniProt P00533, G719C)
EGFR: Epidermal growth factor receptor (EGFR, Homo sapiens, UniProt P00533)

| SMILES | target | test | conditions | measurement | result |
| --- | --- | --- | --- | --- | --- |
| C[C@H]1CCN(c2nccc(-c3cnn4ncccc34)n2)C1 | Epidermal growth factor receptor (EGFR, Homo sapiens, UniProt P00533, T790M) | binding | 1 µM | remaining binding | 76% |
| Cc1ccc(C(=O)Nc2ccc(CN3CCN(C)CC3)c(C(F)(F)F)c2)cc1C#Cc1cnc2cccnn12 | Epidermal growth factor receptor (EGFR, Homo sapiens, UniProt P00533, L858R) | cell-free assay | 23.5 nM | remaining signal | 95% |
| Cc1ccc(NC(=O)c2ccc(C)c(C(F)(F)F)c2)cc1C#Cc1nn(C2CCC(O)CC2)c2ncnc(N)c12 (stereo not shown) | EGFR L858R/T790M | cell-free assay | 10 µM | remaining signal | 0% |
| CCOC(=O)c1cc2cc(-c3cc(C(=O)NCc4ccc(C(=O)O)cc4)nn3C)ccc2[nH]1 | Epidermal growth factor receptor (EGFR, Homo sapiens, UniProt P00533, del746-750) | cell-free assay, competition with immobilised ligand | 0.1 µM | remaining binding | 100% |
| COc1cc(-c2cc(-c3ccc(N4CCNCC4)cc3)cnc2N)cc(OC)c1OC | EGFR L858R/T790M | enzyme activity, inhibitor | 0.1 µM | inhibition | 0% |
| N[C@@H]1CCN(c2nccc(-c3cnn4ncccc34)n2)C1 | EGFR G719C | binding | 1 µM | remaining binding | 83% |
| Cc1nc(Cc2cccc(C(F)(F)F)c2)sc1-c1ccc(C(N)=O)nc1 | EGFR G719C | cell-free assay, competition with immobilised ligand | 1 µM | remaining binding | 94% |
| CC/C(=N\NC(=O)NCc1cccc(O)c1)c1ccc(O)c(C)c1O | EGFR L858R/T790M | enzyme activity, inhibitor | 0.1 µM | inhibition | 0.1% |
| CN(c1nccc(-c2cnn3ncccc23)n1)C1CC1 | EGFR | binding | 1 µM | remaining binding | 100% |
| COc1cc(-c2cn(C3CCc4c(F)cccc4N(CC(F)(F)F)C3=O)nn2)ccc1-n1cnc(C)c1 (stereo not shown) | Epidermal growth factor receptor (EGFR, Homo sapiens, UniProt P00533, A750P/del747-749) | cell-free assay, competition with immobilised ligand | 1 µM | remaining binding | 100% |
| CN(CCCC(F)(F)F)c1nccc(-c2cnn3ncccc23)n1 | Epidermal growth factor receptor (EGFR, Homo sapiens, UniProt P00533, L861Q) | binding | 1 µM | remaining binding | 73% |
| FC(F)(F)c1ccc2c(c1)nc(-c1cccnc1)n2C1CC1 | Epidermal growth factor receptor (EGFR, Homo sapiens, UniProt P00533, del747-752/P753S) | cell-free assay, competition with immobilised ligand | 1 µM | remaining binding | 100% |
| Cc1cc(NC(=O)c2cccc3cc(-c4cccc5[nH]nc(N)c45)ccc23)ccc1F | EGFR | enzyme activity, inhibitor | 0.1 µM | activity vs control | 103% |
| Cc1cnc(NC2CCOCC2)nc1-n1cnc(C(=O)NC(CN)c2cc(F)cc(Cl)c2)c1 (stereo not shown) | EGFR | enzyme activity, inhibitor, radiometric | 1 µM | remaining activity | 108% |
| Nc1ncnc2occ(-c3ccc(NC(=O)Nc4cc(C(F)(F)F)ccc4F)cc3)c12 | Epidermal growth factor receptor (EGFR, Homo sapiens, UniProt P00533, del747-750/T751S) | cell-free assay | 20 µM | remaining signal | 27% |
| NS(=O)(=O)c1cc(NC(=O)Cc2ccccc2)ccc1Oc1cccc(Cl)c1 | EGFR G719C | cell-free assay, competition with immobilised ligand | 1 µM | remaining binding | 63% |
